The results in this text go back to ChEMBL document CHEMBL2406928, “Discovery of novel insulin-like growth factor-1 receptor inhibitors with unique time-dependent binding kinetics” (ACS Med Chem Lett, 2013).

The nature of data set [1]: Tmax in CD1 mouse at 2.5 mg/kg, po. The note with it: in vivo. It is filed as ADME, organism-based. On the set-up: dose 2.5 mg/kg, route oral.
The nature of data set [2]: Plasma concentration in CD1 mouse at 2.5 mg/kg, po measured at 24 hrs. Format: ADME, organism-based. On the set-up: dose 2.5 mg/kg, route oral.
Data set [3] in a line: Plasma concentration in CD1 mouse at 2.5 mg/kg, po measured at 8 hrs. Format: ADME, organism-based. On the set-up: dose 2.5 mg/kg, route oral.
Data set [4] is described as follows: Cmax in CD1 mouse at 2.5 mg/kg, po. The following applies: in vivo. On the set-up: dose 2.5 mg/kg, route oral. It is filed as ADME, organism-based.
The nature of data set [5]: Clearance in CD1 mouse at 5 mg/kg, iv. On the set-up: dose 5 mg/kg, route intravenous. Format: ADME, organism-based. The following applies: in vivo.
A short description of data set [6]: Volume of distribution at steady state in CD1 mouse at 5 mg/kg, iv. On the set-up: dose 5 mg/kg, route intravenous. The following applies: in vivo, read-out: Vdss. Format: ADME, organism-based.
Data set [7] in a line: Aqueous solubility of the compound. The following applies: buffer. Format: physicochemical.
Data set [8] relates to Mus musculus. The data set is described as follows: In vivo inhibition of IR phosphorylation in human GEO cells xenografted in nu/nu CD1 mouse at 2 mg/kg, po measured up to 48 hrs relative to control. Format: functional. The procedure, abridged:
(§1)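 Single oral dose of 2 mg/kg to mice bearing GEO colon cancer xenografts (IGF-1R/IGF-II autocrine loop). Phosphorylation of IGF-1R and of IR in tumors followed over time up to 48 h after dosing, expressed as inhibition versus control.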
A general note: In xenograft studies the graft and the host belong to different species.

The test system of another data set is GEO. The data set is described as follows: (§2) Antitumor activity against human GEO cells xenografted in nu/nu CD1 mouse assessed as tumor growth inhibition administered as intermittent dosing regimen relative to vehicle-treated control. It is filed as functional.
Data set [9] can be described thus: Antitumor activity against human GEO cells xenografted in nu/nu CD1 mouse assessed as tumor growth inhibition at 2 mg/kg, po q7d administered for 14 days measured twice per week relative to vehicle-treated control. The following applies: 336 h, read-out: TGI.
Data set [10] concerns Mus musculus. The data set is described as follows: In vivo inhibition of IGF-1R phosphorylation in human GEO cells xenografted in nu/nu CD1 mouse at 2 mg/kg, po measured up to 48 hrs relative to control. Format: functional. The procedure, abridged:
as §1

Data set [11] can be described thus: Oral bioavailability in CD1 mouse at 2.5 mg/kg. Format: ADME, organism-based. The note with it: plasma.
Data set [12] in a line: Oral bioavailability in CD1 mouse at 5 mg/kg. It is filed as ADME, organism-based. The note with it: plasma.
Data set [13] is described as follows: Cmax in CD1 mouse at 5 mg/kg, po. It is filed as ADME, organism-based. On the set-up: dose 5 mg/kg, route oral. The following applies: in vivo.
A short description of data set [14]: Clearance in CD1 mouse at 0.5 mg/kg, iv. It is filed as ADME, organism-based. On the set-up: dose 0.5 mg/kg, route intravenous. The following applies: in vivo.
The nature of data set [15]: Volume of distribution at steady state in CD1 mouse at 0.5 mg/kg, iv. Format: ADME, organism-based. The following applies: in vivo, read-out: Vdss. On the set-up: dose 0.5 mg/kg, route intravenous.
A short description of data set [16]: Tmax in CD1 mouse at 5 mg/kg, po. Format: ADME, organism-based. On the set-up: dose 5 mg/kg, route oral. The following applies: in vivo.
The nature of data set [17]: Plasma concentration in CD1 mouse at 5 mg/kg, po measured at 8 hrs. Format: ADME, organism-based. On the set-up: dose 5 mg/kg, route oral.
A short description of data set [18]: as §2. It is filed as functional.
Data set [19] is described as follows: Antitumor activity against human GEO cells xenografted in nu/nu CD1 mouse assessed as tumor growth inhibition at 5 mg/kg, po qd administered for 14 days measured twice per week relative to vehicle-treated control. The following applies: 336 h, read-out: TGI. Format: functional. In outline:
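GEO human colon cancer xenografts in mice; oral dosing at 5 mg/kg once daily, days 1–14. Tumor volumes expressed as mean percentage of initial volume ± SE; TGI calculated relative to vehicle-treated group.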

Data set [20] can be described thus: Plasma concentration in CD1 mouse at 5 mg/kg, po measured at 24 hrs. It is filed as ADME, organism-based. On the set-up: dose 5 mg/kg, route oral.
Data set [21] has as its target Insulin-like growth factor 1 receptor (Homo sapiens) (UniProt P08069).

SMILES strings stand for the structures. Calls of active or inactive are those of the source. The calls are words filed in the database; no cut-off is given here.

Sequence of Insulin-like growth factor 1 receptor (Homo sapiens) (P08069 31-736 limits assumed): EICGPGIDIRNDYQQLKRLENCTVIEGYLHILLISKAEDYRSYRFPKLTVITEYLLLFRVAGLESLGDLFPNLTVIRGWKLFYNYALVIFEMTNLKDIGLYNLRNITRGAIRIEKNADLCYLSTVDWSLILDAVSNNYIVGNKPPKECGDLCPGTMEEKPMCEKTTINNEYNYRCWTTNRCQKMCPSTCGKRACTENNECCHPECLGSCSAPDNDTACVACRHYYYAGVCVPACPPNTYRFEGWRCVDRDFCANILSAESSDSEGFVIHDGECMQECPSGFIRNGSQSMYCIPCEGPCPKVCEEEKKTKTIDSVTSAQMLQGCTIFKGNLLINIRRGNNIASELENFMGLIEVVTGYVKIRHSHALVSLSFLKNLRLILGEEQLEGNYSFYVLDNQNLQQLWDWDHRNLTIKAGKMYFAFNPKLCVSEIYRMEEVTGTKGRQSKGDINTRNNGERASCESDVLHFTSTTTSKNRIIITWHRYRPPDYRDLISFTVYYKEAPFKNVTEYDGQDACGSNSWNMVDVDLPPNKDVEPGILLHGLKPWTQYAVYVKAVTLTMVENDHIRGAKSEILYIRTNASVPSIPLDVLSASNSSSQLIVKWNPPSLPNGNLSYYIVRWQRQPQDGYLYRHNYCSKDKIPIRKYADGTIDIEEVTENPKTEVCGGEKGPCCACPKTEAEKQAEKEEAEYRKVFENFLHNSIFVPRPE
Sequence of Insulin-like growth factor 1 receptor (Homo sapiens) (P08069 741-1367 limits assumed): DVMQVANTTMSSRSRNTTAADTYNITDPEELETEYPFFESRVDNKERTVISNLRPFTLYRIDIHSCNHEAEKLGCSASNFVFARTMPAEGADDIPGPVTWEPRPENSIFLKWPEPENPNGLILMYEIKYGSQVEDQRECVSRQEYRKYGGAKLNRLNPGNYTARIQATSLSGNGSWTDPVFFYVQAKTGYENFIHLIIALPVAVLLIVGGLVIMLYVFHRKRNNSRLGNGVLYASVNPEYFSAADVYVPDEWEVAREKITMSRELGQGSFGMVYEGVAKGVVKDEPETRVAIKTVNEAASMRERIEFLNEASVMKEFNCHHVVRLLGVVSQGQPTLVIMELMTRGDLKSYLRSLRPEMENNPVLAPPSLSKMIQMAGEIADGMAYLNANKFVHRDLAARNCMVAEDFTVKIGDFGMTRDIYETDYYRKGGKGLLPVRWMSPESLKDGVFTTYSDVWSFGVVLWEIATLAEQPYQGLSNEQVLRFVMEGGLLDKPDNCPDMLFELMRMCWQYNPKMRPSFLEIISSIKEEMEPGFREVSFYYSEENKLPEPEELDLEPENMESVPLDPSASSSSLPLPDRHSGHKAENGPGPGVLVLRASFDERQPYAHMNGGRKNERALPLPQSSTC

On to `CCOc1cc(-c2ccccc2)nc2cc(-c3nc([C@H]4C[C@@](C)(O)C4)n4ccnc(N)c34)ccc12`, for which, in data set [1], the Tmax came to 30 min. For the same compound, the concentration at 24 h in data set [2] is less than 30 nM. In data set [3], this compound came in with a concentration at 8 h of 320 nM. In data set [4], this compound yielded a Cmax of 2200 nM. In addition, the clearance in data set [5] was 5 mL/min/kg. Also, the Vd in data set [6] turned out to be 1.5 L/kg. The solubility result in data set [7] is reported as “soluble”. Besides, the inhibition in vivo at 2 mg/kg came out at 80% in the data set on Mus musculus [8], 66% in data set [9] and 80% in the data set on Mus musculus [10]. Besides, the TGI entry with GEO is “Active”. The bioavailability in data set [11] worked out at 63%.

As to `COc1cc(-c2ccccc2)nc2cc(-c3nc([C@H]4C[C@@](C)(O)C4)n4ccnc(N)c34)ccc12`, the bioavailability in data set [12] was 74%. Further, the highest level in data set [13] (Cmax) was 3200 nM. For the same compound, the clearance in [14] turned out to be 17 mL/min/kg. Further, in data set [15], the Vd was determined as 2.4 L/kg. Besides, the Tmax in [16] is 30 min. The compound also yielded a concentration at 8 h in [17] of 280 nM. Moreover, the TGI in [18] is less than 50%. In addition, in data set [19], the inhibition in vivo at 5 mg/kg stood at 64%. The compound further yielded a concentration at 24 h in data set [20] of less than 30 nM.

Consider `C[C@]1(O)C[C@@H](c2nc(-c3ccc4ccc(-c5ccccc5)nc4c3)c3c(N)nccn32)C1`, for which the T1/2 in data set [21] is 12 min.

Usually Tmax stands for the time from dosing to the highest level. Usually Cmax stands for the highest concentration seen after dosing. What is called clearance is the rate of elimination divided by the concentration. As a reminder, the bioavailability is dose-corrected exposure relative to a reference, in per cent. High values mean good availability, low ones poor availability.
